# Hsp70 activator – Hsp70 transcriptional activation, primary screen | activation, % at 10 µM | HeLa Hsp70 promoter luciferase reporter, luminescence; scaled: vehicle 0, proteasome-inhibitor control 100% | AID 1203 | hit rate 0.04% among 200,000;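 active = activation above the mean across all tested compounds plus 3 SD, cutoff set per campaign, cut at about 5.5% in these data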;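 also: 100% = MG132 at 30 µM as the positive control and 0% = DMSO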
# PolyA inh – yeast polyadenylation inhibition; S. cerevisiae SKY197-pL101 polyadenylation reporter, beta-gal luminescence; efflux-impaired pdr1/pdr3 knockout yeast; score 100 = 6 SD above DMSO; activity score, % at 12 µM; hit rate 0.02% among 300,000; AID 1875;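 active = lowest replicate activity score at least 50, where 100 means six control SD above control mean; inconclusive = lowest score under 50 but half or more replicates reach 50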;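 also: yeast exposed to compound for 9 h at 30 °C; higher score means more reporter readthrough which indicates perturbed polyadenylation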
# AHR act – activates the human aryl hydrocarbon receptor. AHR-responsive luciferase reporter cells, luminescence. activation, % at 5 µM. P35869. hit rate 2.5% among 320,000; in the data active = activation above about 47%;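 also: 0% = vehicle wells and 100% = reference agonist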
# Target sequence (P35869 whole entry, looked up): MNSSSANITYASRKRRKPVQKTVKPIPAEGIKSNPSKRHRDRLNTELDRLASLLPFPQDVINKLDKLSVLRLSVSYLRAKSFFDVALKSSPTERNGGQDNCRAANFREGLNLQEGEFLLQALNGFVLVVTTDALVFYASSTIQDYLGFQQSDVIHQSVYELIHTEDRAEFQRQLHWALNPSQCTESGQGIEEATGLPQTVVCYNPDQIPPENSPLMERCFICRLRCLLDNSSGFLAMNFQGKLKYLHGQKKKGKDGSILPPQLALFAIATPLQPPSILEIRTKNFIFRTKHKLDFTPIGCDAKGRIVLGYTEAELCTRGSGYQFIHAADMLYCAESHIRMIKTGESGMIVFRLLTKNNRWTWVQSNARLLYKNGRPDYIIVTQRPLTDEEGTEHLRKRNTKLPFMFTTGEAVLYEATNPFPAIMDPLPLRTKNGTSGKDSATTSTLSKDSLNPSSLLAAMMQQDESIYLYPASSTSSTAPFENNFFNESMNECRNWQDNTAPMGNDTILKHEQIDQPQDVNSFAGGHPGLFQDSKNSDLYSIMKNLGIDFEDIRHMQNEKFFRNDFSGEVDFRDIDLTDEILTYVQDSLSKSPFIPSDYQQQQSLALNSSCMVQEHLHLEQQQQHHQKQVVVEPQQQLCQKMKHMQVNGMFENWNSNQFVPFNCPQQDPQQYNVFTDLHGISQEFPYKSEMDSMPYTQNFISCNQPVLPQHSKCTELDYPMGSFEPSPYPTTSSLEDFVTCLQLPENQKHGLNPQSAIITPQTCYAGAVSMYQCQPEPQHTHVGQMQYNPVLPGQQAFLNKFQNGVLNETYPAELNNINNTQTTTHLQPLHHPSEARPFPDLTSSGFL
# HSF1 inhib – HSF1 inhibition; NIH3T3-HGL HSE-luciferase, MG132-induced, luminescence 8 h; active compounds read low; hit rate 0.77% among 300,000; activity change, negative = inhibition, % at 7.5 µM (by protocol);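 active = more than half of replicate wells show activity change below -50%, luminescence cut by over half; inconclusive = some wells, but at most half, below -50%; inactive = no replicate well below -50%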;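 also: luciferase reports HSF-1 transcriptional activity via heat shock element; 0% = median of DMSO wells and -100% = zero luminescence signal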
# STAT3 act-1 – activators of IL-6 induced STAT3 signaling; U3A cells, IL-6 STAT3-luciferase reporter, luminescence; 100% = signal with IL-6 EC80 alone; activation (% of control), % at 5.6 µM; hit rate 0.91% among 190,000; AID 871;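 active = activation above the screen-wide mean of compound activation plus 3 SD, cut at about 130% in these data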;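 also: 0% = background luminescence of wells with medium and substrate only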
#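 Material: human STAT1-deficient U3A cells with stable STAT3-luciferase reporter / Probe or stimulus: IL-6 stimulus at 33 ng/mL final / Schedule: 1 h compound pre-exposure, 6 h IL-6 stimulation, 37 °C / Technique: luminescence / Read-out basis: percent of IL-6-only median luminescence / Control set: IL-6-only high control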
# PERK inh – blocks human PERK kinase; CHO PERK-DD fusion, SEAP luminescence translation reporter; hit rate 0.17% among 220,000; inhibition, % at 5.6 µM; AID 1416; Q9NZJ5;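 active = inhibition above the mean inhibition of all tested compounds plus 3 SD, set separately per screening campaign, cut at about 2.9% in these data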;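 also: PERK kinase domain activated by AP20187 dimerizer at 100 nM; 0% = DMSO with dimerizer and 100% = rapamycin at 8.4 µM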
# STAT3 act-2 – STAT3 activation, confirmation assay; U3A STAT3-luciferase reporter, IL-6 potentiation, luminescence; U3A cells lack STAT1; 100 means same as IL-6 alone; potentiation (% of control), % at 5.7 µM; hit rate 64% among 1,200; shares compounds with STAT3 act-1;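 active = percent activation of the STAT3 luciferase reporter above a set limit taken from the earlier primary screen, cut at about 130% in these data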;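 also: 0% = background signal of medium plus substrate and 100% = median of IL-6 with DMSO wells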
# NFkB act 2 – NF-kappaB activation in STAT3 activator counter-screen; shares compounds with STAT3 act-1; human cells, NF-kappaB reporter activation; activation (% of control), % at 5.7 µM; hit rate 11% among 1,200; AID 1309; in the data active = activation above about 120%;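 also: reporter induced by TNF-alpha stimulation; 100% = median of stimulated DMSO wells and 0% = no signal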
# STAT1 act STAT3c – counter-screen for STAT3 activators: STAT1 activation. shares compounds with STAT3 act-1. NIH 3T3 STAT1-luciferase reporter, IFN-gamma, luminescence. activation (% of control), % at 5.7 µM. hit rate 13% among 1,200;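 active = activation above the solvent-only control well mean plus 3 SD, set per screening run, cut at about 120% in these data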;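 also: 100% = IFN-gamma with DMSO median signal so 100% means no change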
# Active calls of the source: *; u = inconclusive; x = no result shown. Sampled rows, rich in hits. Any-hit rate of the full collection: about 3.6%.
SMILES,Hsp70 activator,PolyA inh,AHR act,HSF1 inhib,STAT3 act-1,PERK inh,STAT3 act-2,NFkB act 2,STAT1 act STAT3c
O=[N+]([O-])c1ccc(/C=C/c2ccncc2)cc1,x,u,-0.7,12.5,x,2.8,x,x,x
CN(Cc1cc(=O)[nH]c2ccccc12)C(=O)c1ccccc1,0.4,27.6,4.6,3.3,136.2*,0.6,120.7,103.6,111.0
CCOc1ccc(-n2ccnc(SCC(=O)Nc3cccc(OC)c3)c2=O)cc1,x,9.9,1.5,1.8,x,x,x,x,x
O=C(NNC1=C(C(=O)C(F)(F)F)CCC1)c1ccccc1O,0.1,2.7,17.2,-2.5,176.5*,2.8,148.2*,100.7,101.7
COc1cc2c(cc1OC)-c1cc(N3CCCc4ccccc43)nc(=O)n1CC2,-0.2,6.6,14.6,-4.0,148.7*,-0.8,133.4*,102.6,96.3
COCCn1nnnc1C(c1cc2cc(C)ccc2[nH]c1=O)N1CCc2ccccc21 (stereo unspecified),0.2,3.5,64.5*,5.1,149.6*,0.3,105.6,107.8,97.0
COc1ccc(C(=O)CNc2ccc3ccccc3c2)cc1,-0.3,-6.4,x,4.0,142.2*,0.5,131.5,111.6,111.5
COc1nnc(-c2ccc(C)cc2)c2ccccc12,x,-9.4,x,-1.7,x,x,x,x,x
O=C(O)CCC(C(=O)O)n1c(O)c(C2=c3ccccc3=NC2=O)sc1=S (stereo unspecified),-0.4,25.6,18.2,-7.0,145.4*,0.1,138.1*,104.7,96.8
Cc1cccc2cc3c(NC(=O)c4ccccn4)nn(C)c3nc12,-0.3,-22.7,48.8*,-8.3,156.2*,1.2,140.0*,107.3,90.7
Cc1ccc(CNC(=O)CN2C(=O)CSc3ccc(S(=O)(=O)N4CCCCC4)cc32)cc1,x,-4.0,3.3,7.5,x,x,x,x,x
COc1cccc(CC(NC(C)=O)C(=O)NC2CCN(C(=O)Nc3ccc(C)cc3)CC2)c1 (stereo unspecified),x,13.4,x,-4.5,x,x,x,x,x
Cc1c(C(=O)O)cccc1-c1ccc(/C=N/n2cnnc2)o1,x,8.7,2.5,2.1,x,x,x,x,x
COC(=O)C1=C(CN2CCc3ccccc32)NC(=O)NC1c1cc(C)ccc1C (stereo unspecified),-0.4,-1.5,15.8,11.7,112.5,-0.6,x,x,x
Cc1cccc(NC(=O)c2c(F)c(F)c(F)c(F)c2F)c1,0.0,2.0,8.5,12.5,102.5,-1.1,x,x,x
CCc1ccc(CNC(=O)C2Cc3cc(S(=O)(=O)N4CCCC4)ccc3N2C(C)=O)cc1 (stereo unspecified),x,-7.0,3.0,18.6,x,x,x,x,x
CCOC(=O)c1cnn(-c2ncnc3sc(CC)cc23)c1N,1.9,7.5,17.0,21.8,143.9*,0.3,146.8*,111.3,110.6
C#CCn1c(=NC(=O)c2ccc(S(=O)(=O)N3CCc4ccccc4C3)cc2)sc2cc(S(N)(=O)=O)ccc21,-0.1,11.7,0.5,-2.4,143.9*,0.3,138.0*,113.1,102.5
COc1cc(NC(=O)c2cc(-c3ccco3)on2)c(OC)cc1Cl,-0.3,23.2,41.2,6.9,165.1*,-0.1,145.4*,100.8,96.8
Cn1ccnc1Sc1ccc(/C=N/NC(=O)c2ccccc2O)cc1[N+](=O)[O-],-0.1,-2.7,27.6,4.9,149.2*,0.1,177.4*,115.7,124.3*
COc1cccc(-c2nnc(-c3ccc(C)o3)o2)c1,0.3,-7.8,-0.6,28.4,56.3,-0.8,x,x,x
CCOC(=O)C(=O)Nc1ccc(OC)c(Cl)c1,0.2,0.7,20.6,3.1,91.0,0.7,x,x,x
O=C(C1CC(=O)N(C2CCCCC2)C1)N1CCc2ccccc21 (stereo unspecified),-0.2,-9.2,20.0,-0.2,139.4*,0.7,126.3,103.9,98.0
N=c1c2c3c(sc2ncn1Cc1ccccc1)CCCC3,-0.1,-6.7,6.8,-0.1,109.9,-0.8,x,x,x

# Compound activity (PubChem)
